The text below walks through data of ChEMBL document CHEMBL4477213, “Discovery and Optimization of Quinazolinone-pyrrolopyrrolones as Potent and Orally Bioavailable Pan-Pim Kinase Inhibitors” (J Med Chem, 2016).

In brackets after ≈: the same amount, converted by molar mass.

Series [1] is described as follows: Aqueous solubility of the compound in FaSIF at pH 6.8 after 1 hr by LC/MS analysis.
The nature of series [2]: Aqueous solubility of the compound in PBS at pH 7.4 after 1 hr by LC/MS analysis. In kind it is physicochemical. In outline: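 The compound was dried down from DMSO and taken up in 1x PBS (pH 7.4) or FaSIF (pH 6.8). Samples were shaken 1 h, equilibrated at RT for 72 h, then centrifuged.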
In series [3] the test system is Mus musculus. As to the kind of experiment: In vivo inhibition of pan Pim in SCID-bg mouse xenografted with human KMS-12-BM cells assessed as phosphorylation of BAD peptide at Serine 112 residue at 25 mg/kg, po qd measured at 4 hrs post dose relative to control. Details: scale not given: the % may be the effect or the level left. The series is classed as functional.

Series [4] has as its system Mus musculus. Description: In vivo inhibition of pan Pim in SCID-bg mouse xenografted with human KMS-12-BM cells assessed as phosphorylation of BAD peptide at Serine 112 residue at 50 mg/kg, po qd measured at 8 hrs post dose relative to control. In kind it is functional. Details: scale not given: the % may be the effect or the level left.
The target in series [5] is Dual specificity protein kinase CLK4 (Homo sapiens) (UniProt Q9HAZ1). As to the kind of experiment: Inhibition of human CLK4 (135 to 481 residues) expressed in bacterial system assessed as remaining enzyme activity at 1 uM by KINOMEScan assay relative to control.
Sequence of Dual specificity protein kinase CLK4 (Homo sapiens) (Q9HAZ1 whole entry, looked up, the tested form may be a part): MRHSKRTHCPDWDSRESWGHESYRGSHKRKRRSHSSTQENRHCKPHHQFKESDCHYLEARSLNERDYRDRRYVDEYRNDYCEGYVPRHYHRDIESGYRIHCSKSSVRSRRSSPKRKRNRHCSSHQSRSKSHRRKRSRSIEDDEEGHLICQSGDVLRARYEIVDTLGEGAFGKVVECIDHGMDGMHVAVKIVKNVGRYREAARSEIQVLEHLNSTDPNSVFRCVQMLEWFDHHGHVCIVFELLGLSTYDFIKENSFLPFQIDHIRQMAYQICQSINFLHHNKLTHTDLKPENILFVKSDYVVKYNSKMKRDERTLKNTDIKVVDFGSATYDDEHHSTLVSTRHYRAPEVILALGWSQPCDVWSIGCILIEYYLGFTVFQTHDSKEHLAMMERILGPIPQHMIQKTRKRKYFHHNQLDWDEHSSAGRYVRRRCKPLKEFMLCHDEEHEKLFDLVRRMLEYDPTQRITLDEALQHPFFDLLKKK
Series [6] deals with Mus musculus. Description: In vivo inhibition of pan Pim in SCID-bg mouse xenografted with human KMS-12-BM cells assessed as phosphorylation of BAD peptide at Serine 112 residue at 25 mg/kg, po qd measured at 24 hrs post dose relative to control. Details: scale not given: the % may be the effect or the level left. In kind it is functional.
Series [7] can be described thus: Oral bioavailability in rat at 5 mg/kg. The series is classed as ADME, organism-based. Particulars: in vivo.
Series [8] relates to Mus musculus. Description: In vivo inhibition of pan Pim in SCID-bg mouse xenografted with human KMS-12-BM cells assessed as phosphorylation of BAD peptide at Serine 112 residue at 25 mg/kg, po qd measured at 8 hrs post dose relative to control. In kind it is functional. Details: scale not given: the % may be the effect or the level left.
Series [9] can be described thus: Volume of distribution at steady state in dog at 0.3 mg/kg, iv. The series is classed as ADME, organism-based, Canis lupus familiaris. Particulars: in vivo, read-out: Vdss.
In series [10] the test system is Mus musculus. Description: In vivo inhibition of pan Pim in SCID-bg mouse xenografted with human KMS-12-BM cells assessed as phosphorylation of BAD peptide at Serine 112 residue at 100 mg/kg, po qd measured at 4 hrs post dose relative to control. The series is classed as functional. Details: scale not given: the % may be the effect or the level left.
The test system of series [11] is Mus musculus. As to the kind of experiment: In vivo inhibition of pan Pim in SCID-bg mouse xenografted with human KMS-12-BM cells assessed as phosphorylation of BAD peptide at Serine 112 residue at 25 mg/kg, po qd measured at 1 hr post dose relative to control. The series is classed as functional. Details: scale not given: the % may be the effect or the level left.

The test system of series [12] is KMS-12-BM. Description: Antitumor activity against human KMS-12-BM cells xenografted in SCID-bg mouse assessed as tumor growth inhibition at 100 mg/kg, po qd measured twice per week. The series is classed as functional. Particulars: read-out: TGI.
Series [13] concerns Mus musculus. Description: In vivo inhibition of pan Pim in SCID-bg mouse xenografted with human KMS-12-BM cells assessed as phosphorylation of BAD peptide at Serine 112 residue at 100 mg/kg, po qd measured at 8 hrs post dose relative to control. In kind it is functional. Details: scale not given: the % may be the effect or the level left.
The subject of series [14] is Mus musculus. As to the kind of experiment: In vivo inhibition of pan Pim in SCID-bg mouse xenografted with human KMS-12-BM cells assessed as phosphorylation of BAD peptide at Serine 112 residue at 10 mg/kg, po qd measured at 1 hr post dose relative to control. The series is classed as functional. Details: scale not given: the % may be the effect or the level left.

Series [15] relates to Mus musculus. Description: In vivo inhibition of pan Pim in SCID-bg mouse xenografted with human KMS-12-BM cells assessed as phosphorylation of BAD peptide at Serine 112 residue at 10 mg/kg, po qd measured at 12 hrs post dose relative to control. In kind it is functional. Details: scale not given: the % may be the effect or the level left.
Series [16] has as its system Mus musculus. Description: In vivo inhibition of pan Pim in SCID-bg mouse xenografted with human KMS-12-BM cells assessed as phosphorylation of BAD peptide at Serine 112 residue at 10 mg/kg, po qd measured at 4 hrs post dose relative to control. The series is classed as functional. Details: scale not given: the % may be the effect or the level left.
The species named for series [17] is Bos taurus. As to the kind of experiment: Inhibition of bovine I1-receptor assessed as remaining enzyme activity at 10 uM relative to untreated control.
In series [18] the test system is Mus musculus. Description: In vivo inhibition of pan Pim in SCID-bg mouse xenografted with human KMS-12-BM cells assessed as plasma concentration required for reduction of BAD peptide phosphorylation at Serine 112 residue at 10 to 100 mg/kg, po qd measured after 1 to 24 hrs post dose. In kind it is functional, organism-based.
Series [19] can be described thus: Volume of distribution at steady state in rat at 2 mg/kg, iv or 5 mg/kg, po. The series is classed as ADME, organism-based. Particulars: in vivo, read-out: Vdss.
Series [20] concerns Mus musculus. As to the kind of experiment: In vivo inhibition of pan Pim in SCID-bg mouse xenografted with human KMS-12-BM cells assessed as phosphorylation of BAD peptide at Serine 112 residue at 10 mg/kg, po qd measured at 8 hrs post dose relative to control. The series is classed as functional. Details: scale not given: the % may be the effect or the level left.
In series [21] the test system is Mus musculus. Description: In vivo inhibition of pan Pim in SCID-bg mouse xenografted with human KMS-12-BM cells assessed as phosphorylation of BAD peptide at Serine 112 residue at 50 mg/kg, po qd measured at 12 hrs post dose relative to control. In kind it is functional. Details: scale not given: the % may be the effect or the level left.
Series [22] concerns Mus musculus. As to the kind of experiment: In vivo inhibition of pan Pim in SCID-bg mouse xenografted with human KMS-12-BM cells assessed as phosphorylation of BAD peptide at Serine 112 residue at 100 mg/kg, po qd measured at 1 hr post dose relative to control. The series is classed as functional. Details: scale not given: the % may be the effect or the level left.
The subject of series [23] is KMS-12-BM. As to the kind of experiment: Antitumor activity against human KMS-12-BM cells xenografted in SCID-bg mouse assessed as tumor growth inhibition at 25 mg/kg, po qd measured twice per week. In kind it is functional. Particulars: read-out: TGI.
Series [24] concerns KMS-12-BM. As to the kind of experiment: Antitumor activity against human KMS-12-BM cells xenografted in SCID-bg mouse assessed as tumor growth inhibition at 50 mg/kg, po qd measured twice per week. The series is classed as functional. Particulars: read-out: TGI.

For the molecule `C[C@H]1NC(=O)c2cc(-c3cccc4c(=O)n(C)c(NC(C)(C)C)nc34)[nH]c21`, the solubility at 1 h in [1] stood at 104 µM (≈ 38 µg/mL); in series [2], 60 µM (≈ 21.9 µg/mL). Besides, the Activity in series [3] stood at 60%; in series [4], 85%; in series [5], 0.2%; in series [6], 0%; in [8] it was 60%; in series [10], 63%. Further, the Activity in series [11] was 60%; in series [13], 70%; in series [14], 52%; in series [15], 34%; in series [16], 50%; in series [17] it was < 10%. The Activity was found to be 41% in [20], 65% in series [21] and 61% in series [22]. In series [7], this molecule had a bioavailability of 39%. The Vd in series [9] was 1 L/kg; in series [19] it was 1.5 L/kg. Besides, the inhibition in vivo at 100 mg/kg in series [12] amounted to 95%. Moreover, the EC50 in series [18] was found to be 254 nM. Moreover, the inhibition in vivo at 25 mg/kg in [23] was determined as 65%. Besides, the inhibition in vivo at 50 mg/kg in [24] was 93%.
